This is an account of results in paper PMC7112766 (Science Advances, 2020).

The target of one experiment is T1, I-A^b (Mus musculus, UniProt P14434+P14483).
T1 sequence (P14434 24-256): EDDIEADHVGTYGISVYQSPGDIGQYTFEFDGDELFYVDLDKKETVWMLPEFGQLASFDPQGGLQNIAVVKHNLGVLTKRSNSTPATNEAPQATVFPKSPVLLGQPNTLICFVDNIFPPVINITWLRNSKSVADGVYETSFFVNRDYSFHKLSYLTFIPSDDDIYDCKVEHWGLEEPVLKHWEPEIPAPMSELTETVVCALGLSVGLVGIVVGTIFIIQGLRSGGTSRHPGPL
T1 sequence (P14483 28-265): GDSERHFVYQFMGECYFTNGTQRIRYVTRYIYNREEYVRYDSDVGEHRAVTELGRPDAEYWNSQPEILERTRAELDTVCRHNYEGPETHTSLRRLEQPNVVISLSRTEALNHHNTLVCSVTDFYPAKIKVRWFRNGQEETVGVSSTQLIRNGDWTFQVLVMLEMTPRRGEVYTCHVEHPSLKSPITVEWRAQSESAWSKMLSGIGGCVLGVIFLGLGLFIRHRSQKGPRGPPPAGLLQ
Kind of experiment: MHC binding assay, inhibition of radiolabeled peptide binding, I-A^b. Put shortly: (§1)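 Class II MHC affinity-purified from mouse B cell lymphoma LB27.4. Complexes captured on Y3JP antibody-coated plates; bound cpm counted by microscintillation. Six peptide concentrations over a 100,000-fold range, ≥3 independent experiments. IC50 is the concentration giving 50% probe inhibition; unlabeled probe is the positive control.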

In the next experiment the target is T2, I-E^d (Mus musculus, UniProt P01904+P01915).
T2 sequence (P01904 26-255): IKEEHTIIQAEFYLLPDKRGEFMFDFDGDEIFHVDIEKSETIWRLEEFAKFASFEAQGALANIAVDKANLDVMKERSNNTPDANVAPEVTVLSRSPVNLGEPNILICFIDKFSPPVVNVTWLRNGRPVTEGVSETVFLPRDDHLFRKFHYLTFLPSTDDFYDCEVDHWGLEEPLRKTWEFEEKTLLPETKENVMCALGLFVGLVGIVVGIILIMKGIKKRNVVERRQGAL
T2 sequence (P01915 27-264 limits assumed): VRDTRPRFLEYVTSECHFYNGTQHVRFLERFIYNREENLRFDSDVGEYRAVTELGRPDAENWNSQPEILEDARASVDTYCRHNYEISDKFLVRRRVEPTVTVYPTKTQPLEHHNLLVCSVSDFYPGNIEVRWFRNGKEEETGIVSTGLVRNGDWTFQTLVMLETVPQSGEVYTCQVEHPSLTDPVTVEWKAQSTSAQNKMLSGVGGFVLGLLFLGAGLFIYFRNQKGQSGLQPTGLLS
Kind of experiment: MHC binding assay, inhibition of radiolabeled peptide binding, I-E^d.

The next experiment has as its target T3, I-A^d (Mus musculus, UniProt P01921+P04228).
T3 sequence (P04228 24-256): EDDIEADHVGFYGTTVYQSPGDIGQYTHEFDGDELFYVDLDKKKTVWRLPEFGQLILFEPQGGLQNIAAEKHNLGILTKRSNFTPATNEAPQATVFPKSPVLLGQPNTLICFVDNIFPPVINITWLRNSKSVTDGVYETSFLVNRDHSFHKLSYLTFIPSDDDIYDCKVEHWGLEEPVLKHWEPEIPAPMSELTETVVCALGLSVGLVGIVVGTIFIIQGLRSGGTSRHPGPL
T3 sequence (P01921 28-265): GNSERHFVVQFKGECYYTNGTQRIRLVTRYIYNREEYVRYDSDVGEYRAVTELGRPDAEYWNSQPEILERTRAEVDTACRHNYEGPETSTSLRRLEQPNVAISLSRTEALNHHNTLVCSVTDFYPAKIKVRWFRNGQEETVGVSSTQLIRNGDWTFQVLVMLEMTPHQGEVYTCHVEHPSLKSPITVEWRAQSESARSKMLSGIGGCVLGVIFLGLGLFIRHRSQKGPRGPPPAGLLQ
Kind of experiment: MHC binding assay, inhibition of radiolabeled peptide binding, I-A^d. Summed up: as §1

In experiment [1] the test system is splenocytes. The conditions noted are these: mouse, in vivo.
Experiment [2] deals with splenocytes. Type of experiment: cell-based, mouse. The conditions noted are these: for IL-17A or IFNγ responses by ELISpot: 24 hours, 37°C.
The next experiment deals with TFH cells. The settings on record: mouse, in vivo.
In a further experiment the test system is S. aureus. Also noted: species or system S. aureus strain 923, a USA300 isolate; mice. The conditions noted are these: mouse, in vivo.
Experiment [3] has as its system tetramer^+ CD44^hi CD4^+ T cells. The settings on record: mouse, in vivo.

Entries after “also recorded” stand apart in the source; their conditions may differ.

What is called IC50 is the concentration at which inhibition is half-maximal. Higher therefore signals weaker potency in that assay. `CC[C@H](C)[C@H](NC(=O)[C@H](CCC(=O)O)NC(=O)[C@H](Cc1c[nH]cn1)NC(=O)[C@@H](NC(=O)[C@H](CCCCN)NC(=O)[C@H](Cc1c[nH]c2ccccc12)NC(=O)[C@H](CC(N)=O)NC(=O)[C@@H](NC(=O)[C@H](CCC(=O)O)NC(=O)[C@@H](N)Cc1ccc(O)cc1)C(C)C)[C@@H](C)O)C(=O)N[C@@H](CCCCN)C(=O)N[C@H](C(=O)N[C@@H](CCCCN)C(=O)NCC(=O)N[C@@H](Cc1c[nH]cn1)C(=O)N[C@@H](CC(N)=O)C(=O)O)C(C)C` [LkT/C]: the IC50 amounted to 17.3 µM at I-A^b, 2.2 nM on I-E^d and 3.21 µM at I-A^d.
`CC[C@H](C)[C@H](N)C(=O)NCC(=O)NCC(=O)N[C@@H](CC(N)=O)C(=O)NCC(=O)N[C@@H](CO)C(=O)N[C@@H](Cc1ccccc1)C(=O)N[C@@H](CC(N)=O)C(=O)N[C@@H](Cc1ccc(O)cc1)C(=O)N[C@@H](CO)C(=O)N[C@@H](CCCCN)C(=O)N[C@H](C(=O)N[C@H](C(=O)N[C@@H](CO)C(=O)N[C@@H](Cc1ccc(O)cc1)C(=O)N[C@H](C(=O)O)[C@@H](C)O)[C@@H](C)CC)[C@@H](C)O` [LukE153–168]: the concentration for half-maximal inhibition (IC50) at I-A^b was 0.586 µM.
Still for that read-out and setting: then `CC(C)[C@H](NC(=O)CNC(=O)[C@H](Cc1c[nH]c2ccccc12)NC(=O)[C@@H](N)CCCCN)C(=O)N[C@@H](CCCCN)C(=O)N[C@@H](C)C(=O)N[C@@H](CC(N)=O)C(=O)N[C@@H](CCC(=O)O)C(=O)N[C@@H](Cc1ccccc1)C(=O)N[C@H](C(=O)N[C@H](C(=O)N1CCC[C@H]1C(=O)N[C@@H](CC(=O)O)C(=O)NCC(=O)N[C@@H](CCCCN)C(=O)N[C@@H](CCCCN)C(=O)O)[C@@H](C)O)C(C)C` [LukE185–200], with 4.05 µM.
For the compound “LukE: leukotoxin E, His-tagged, purified from E. coli; antigen and vaccine”, in the experiment with splenocytes [1], the “IL-17A and IFNγ responses, vaccination compared with SSTI” value is “stronger IL-17A and IFNγ responses”; the “LukE-specific IL-17A response after vaccination” value is “no differences in LukE-specific IL-17A responses”. For the same compound, in the experiment on splenocytes [2], the “IFNγ response by ELISpot” value was “weaker IFNγ; also recorded: moderate IFNg responses”; the “IL-17A and IFNγ responses, mice expressing H-2^d compared with H-2^b” value is “significantly stronger IL-17A and IFNγ responses”; the “IL-17A response by ELISpot” value is reported as “strongest IL-17A responses; also recorded: strong IL-17A responses”; the “IL-17A or IFNγ responses by ELISpot” value was “minimal IL-17A or IFNγ responses; also recorded: no detectable responses”. In the experiment on TFH cells, the “LukE-specific TFH cells after vaccination” value is on record as “expanded a population of LukE-specific TFH cells; also recorded: expansion of LukE-specific TFH cells”. Besides, the “reduction of lesion size compared with control mice” value with S. aureus is given as “approximately 40%”. The “protection against dermonecrosis (lesion size) after vaccination” value with S. aureus (sc) is given as “moderately strong protection against dermonecrosis; also recorded: weaker protection”. For the same compound, the “LukE-specific tetramer^+ CD44^hi CD4^+ T cells after vaccination” value in experiment [3] is “high frequencies; also recorded: strong LukE-specific T cell responses”.
Consider “LukS-PV: leukocidin S-PV, purified from E. coli, GST removed; sae-regulated antigen”, for which, in the experiment with splenocytes [2], the “IFNγ response by ELISpot” value was “weaker IFNγ; also recorded: moderate IFNg responses”; the “IL-17A and IFNγ responses, mice expressing H-2^d compared with H-2^b” value was “significantly stronger IL-17A and IFNγ responses”; the “IL-17A response by ELISpot” value is listed as “strongest IL-17A responses; also recorded: strong IL-17A responses”; the “IL-17A or IFNγ responses by ELISpot” value is “minimal IL-17A or IFNγ responses; also recorded: no detectable responses”.
